LGR2 inh – blocks bursicon-induced cAMP signaling via Drosophila LGR2 | 380,000 tested, 0.35% active | HEK293 LGR2, CRE-luciferase, bursicon-stimulated, 4 h | inhibition, % at 9.99 µM;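 active = drop in luminescence signal, shown as inhibition above about 50% in the replicate tests, limit read from the data, passing the limit was not always enough; inconclusive = probably only some replicates passing the limit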;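 also: agonist challenge used bursicon conditioned medium at about half maximal strength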
CaV13 ICDI inh – Disruptors of the CACNA1D IQ motif to Ca2+-dependent inactivation inhibitor domain association, primary screening, Förster resonance energy transfer in intact living … | HEK cells, CFP/YFP FRET ICDI-IQ, plate reader, 10 min; percent FRET-ratio fall versus neutral wells | inhibition, % at 12.3 µM | 340,000 tested, 0.098% active;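 active = mean replicate inhibition of at least 30% and at least 1% of replicates passing that level; inconclusive = only one of the two criteria is met; inactive = neither criterion is met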
TROY NFkB inh – blocks TROY-dependent signaling in reporter cells. Q293 LMP1-TROYcd NF-kB luciferase reporter, 4 h. inhibition, % at 10 µM. 360,000 tested, 0.98% active. AID 1347056;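 active = compounds whose plate-normalised and pattern-corrected inhibition of the luciferase reporter signal at the single screening dose is 50% or more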
XiGFP reactiv – reactivates the inactive X chromosome in mouse fibroblasts | XiGFP mouse fibroblasts, % GFP-positive cells imaging, 3 d; cells co-treated with 5-aza-dC sensitizer; scaled so ellipticine positive control = 100% | activation, % at 7.58 µM | 360,000 tested, 0.055% active;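 active = mean normalized replicate activation at least 10% and every replicate at or above 10%; inconclusive = only one of the two criteria met; inactive = mean below 10% and not all replicates reach 10%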
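System: 68-5-11 XiGFP fibroblast line | Buffer or medium: DMEM containing 5-aza-dC | Compound: Single point | Times: Compounds 3 days, fix/stain 15 min at room temperature | Benchmarks: Positive control ellipticine, 6 µM final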
TWEAK Fn14 block – inhibitors of TWEAK-Fn14 interaction signaling; inhibition, % at 10 µM; TWEAK-stimulated Fn14 reporter cells, luciferase luminescence, 8 h; AID 1159606; 360,000 tested, 2% active; in the data active = inhibition above about 50%
A number is an active result; - = inactive; ? = inconclusive; . = no result shown; ! = repeats disagree. Most compounds without a hit are left out; they make up all but 2% or so of the library.

SMILES | LGR2 inh | CaV13 ICDI inh | TROY NFkB inh | XiGFP reactiv | TWEAK Fn14 block
O=C(NC1CCCCCCC1O)c1ccccc1 (configuration not stated) | - | - | - | - | -
C[C@@H]1CN([C@H](C)CO)C(=O)c2cc(-c3cncnc3)cnc2O[C@@H]1CN(C)C(=O)Cc1ccccn1 | - | . | . | - | .
CN(c1cccc(NC(=O)CN(c2ccc(F)cc2)S(C)(=O)=O)c1)S(C)(=O)=O | - | - | - | - | -
COc1cc(/C=C2\SC(=Nc3ccccc3)N(CCc3c[nH]c4ccccc34)C2=O)ccc1OC(C)C(=O)O (configuration not stated) | - | - | 58.8 | . | -
CN(C)CC(=O)Nc1ccc2c(c1)[C@@H]1C[C@H](CC(=O)NC3CCCC3)O[C@H](CO)[C@@H]1O2 | - | . | . | - | .
Cc1noc(C)c1NC(=O)N[C@@H]1CC[C@H](CC(=O)N2CCCCC2)O[C@H]1CO | - | . | . | - | .
Cc1ccc(C)c(-n2nnnc2Sc2nnnn2-c2ccccc2)c1 | . | - | 53.1 | . | 101.1
CCC(=O)Nc1ccc(C(=O)Cn2ncc(Cl)c(Cl)c2=O)cc1 | - | - | - | - | 76
CCn1cc(C(=O)NC(=S)Nc2sc3c(c2C(=O)OC)CCCCCC3)cn1 | - | - | 70.8 | - | -
CC(C)(C)NCC(O)CON=C1c2ccccc2-c2ccccc21 (configuration not stated) | - | - | - | - | -
CCC1CSC(Nc2ccc(C(=O)/C=C/c3ccc(Oc4ccccc4)cc3)cc2)=N1 (configuration not stated) | - | - | - | . | -
Cc1cc(NC(=O)Nc2cccc([N+](=O)[O-])c2)no1 | - | - | - | - | -
COc1cccc(Nc2ncnc3ccc(Br)cc23)c1 | - | - | - | - | 63
C[C@@H]1CN([C@@H](C)CO)C(=O)c2cc(Br)cnc2O[C@@H]1CN(C)C(=O)C1CCOCC1 | - | . | . | - | .
CN1N=C(C(C)(C)C)CSC1=Nc1ccc(F)cc1 | - | - | - | - | 66
CCN(CC)S(=O)(=O)c1cccc(NC(=O)c2ccc(-n3nc(C)cc3C)cc2)c1 | - | - | - | - | 60
Cc1ccc(S(=O)(=O)N(C)C[C@H]2Oc3c(NC(=O)NC4CCCCC4)cccc3C(=O)N([C@@H](C)CO)C[C@@H]2C)cc1 | - | . | . | - | .
Cc1ccc2nc(-c3ccccn3)[nH]c2c1 | 82 | - | - | - | 80
CCN(c1ccccc1)S(=O)(=O)c1ccc(C(=O)Nc2cccc(NC(C)=O)c2)cc1 | - | - | - | - | -
CCc1ccc(OCc2ccc(C(=O)O)o2)cc1 | - | - | - | - | 53.9
O=C(NCCN1CCCCC1)[C@H]1[C@H](CO)[C@H]2Cn3c(cccc3=O)[C@H]2N1Cc1ccccn1 | - | . | . | - | .
CC(=O)c1c(C(C)=O)c(C)n(NC(=O)c2ccncc2)c1C | . | . | . | . | 53
O=c1cc(C(F)(F)F)[nH]c2c(C(F)(F)F)cccc12 | . | . | 58 | . | 61
O=C(NCCn1cc(SCc2ccccc2)c2ccccc21)c1c(F)cccc1F | - | - | - | - | 50
COc1cc(SC)ccc1C(=O)Nc1ccccn1 | - | - | - | - | 56.2
SMILES | LGR2 inh | CaV13 ICDI inh | TROY NFkB inh | XiGFP reactiv | TWEAK Fn14 block
CC(C)C(=O)Nc1ccc(NC(=O)c2ccccn2)cn1 | . | . | - | . | 75.7
C=C[C@]1(C)C=C2C(=O)[C@@]3(O)OC(=O)[C@@]4(CCCC(C)(C)[C@H]34)[C@@]2(O)CC1 | - | - | - | - | 104.1
NC1=NC[C@H](c2ccccc2)N1CC1CCCCC1 | - | - | - | - | -
O=C(COC(=O)c1ccccc1C(=O)c1ccc(Cl)c([N+](=O)[O-])c1)NC1CCCCCC1 | . | - | 78 | . | 98
Cc1ccc(NC(=O)CSc2nn(-c3ccc(Cl)cc3)c(=S)s2)cc1S(=O)(=O)N(C)C | - | . | 52 | - | 64
CNC[C@H]1Oc2ccc(NC(C)=O)cc2C(=O)N(C)C[C@H]1C | . | . | . | - | .
COc1ccccc1NC(=O)N[C@@H]1CC[C@@H](CCNS(=O)(=O)c2ccc(F)cc2)O[C@@H]1CO | - | . | . | - | .
CCOc1ccc2c(c1)C(C)=CC(C)(C)N2 | - | . | - | . | -
O=C(C[C@@H]1CC[C@H](NC(=O)Nc2ccc(C(F)(F)F)cc2)[C@H](CO)O1)NCc1cc(F)cc(F)c1 | - | . | . | - | .
CCNC(=O)C[C@H]1CC[C@H]2[C@@H](COc3ccc(NC(=O)c4cccc(C#N)c4)cc3C(=O)N2C)O1 | . | . | . | - | .
O=C(Nc1cc(F)ccc1F)N[C@@H]1CC[C@@H](CCn2cc(C3CCCC3)nn2)O[C@H]1CO | - | . | . | - | .
COCC#Cc1cnc2c(c1)C(=O)N([C@H](C)CO)C[C@@H](C)[C@H](CN(C)C(=O)Cc1ccccc1)O2 | - | . | . | - | .
Cc1noc(C)c1NC(=O)N[C@@H]1CC[C@H](CC(=O)N2CCN(C)CC2)O[C@@H]1CO | - | . | . | - | .
CCNC(=O)[C@@H]1[C@@H](CO)[C@@H]2Cn3c(ccc(-c4ccccc4F)c3=O)[C@H]1N2S(C)(=O)=O | - | . | . | - | .
CN(c1cccc(NC(=O)CN(c2ccc(C34CC5CC(CC(C5)C3)C4)cc2)S(C)(=O)=O)c1)S(C)(=O)=O | . | . | - | . | 61
Cc1cccc(-c2cc(C(=O)Nc3sc(C)c(C)c3C(N)=O)c3ccccc3n2)c1 | . | . | - | . | -
CCN(CC)CC(C)CNC(=O)CC(C(=O)N1CCc2ccccc21)n1ccnc1 (configuration not stated) | - | - | - | . | 56
C[C@@H]1CN([C@H](C)CO)C(=O)c2cc(NC(=O)Nc3ccc(C(F)(F)F)cc3)ccc2O[C@H]1CN(C)S(=O)(=O)c1ccc(Cl)cc1 | - | - | - | - | 53.3
CC(=O)c1c(NCCc2ccccc2)nc(=S)n(-c2ccccc2)c1C | 71 | - | - | - | -
CCc1ccccc1NC(=O)CN(C)C(=O)Cn1ncc(Cl)c(Cl)c1=O | . | - | - | - | 93
O=C(/C=C/c1ccncc1)c1ccc2c(c1)OCCO2 | 89 | - | - | - | -
CCOc1ccc(C(=O)c2cc3ccc(O)cc3oc2=O)cc1 | - | 90 | - | - | -
O=C(CCl)N(c1ccccc1)c1c[nH]c2ccccc12 | . | - | - | . | 69
CCOc1ccc2nc(NC(=O)c3ccc(OC)c(S(=O)(=O)N4CCOCC4)c3)sc2c1 | . | - | 53.0 | . | -
O=C(C[C@H]1CC[C@@H]2[C@H](COC[C@H](O)CN2C(=O)Nc2cc(Cl)cc(Cl)c2)O1)NCC1CCCCC1 | - | . | . | - | .
SMILES | LGR2 inh | CaV13 ICDI inh | TROY NFkB inh | XiGFP reactiv | TWEAK Fn14 block
O=C(O)c1ccc(N/N=C/C=C/c2ccccc2)cc1 | - | - | - | - | 63
C[C@@H]1CN([C@H](C)CO)C(=O)c2cc(NC(=O)CCC(F)(F)F)ccc2O[C@@H](C)CCCCO[C@@H]1CN(C)CC1CCCCC1 | - | . | . | - | .
O=c1c(-c2ccc(Cl)cc2)coc2c(CN3CCCCC3)c(O)ccc12 | - | - | - | - | -
CO[C@H]1CN(C)C(=O)c2cc(NC(C)=O)ccc2OC[C@H](C)N(Cc2cncnc2)C[C@H]1C | - | . | . | - | .
CC(C)[C@@H]1C(=O)N[C@@H](c2ccc(F)cc2)CC=CC[C@H](C)Oc2ccccc2C(=O)N1C (mixture of isomers) | . | . | . | - | .
O=C(Nc1ccccc1)C1COc2ccccc2O1 (configuration not stated) | - | - | - | - | 80
O=S(=O)(c1ccccc1)N1CCN(Cc2cccc(Cl)c2)CC1 | . | - | - | . | 78.6
O=C(COC(=O)c1cccnc1)Nc1ccccc1 | . | - | - | . | -
C#CCOCCOCCOCCNc1nc(N2CCN(C(=O)CCCCCCCCCCNC(=O)[C@H](CCCCN)n3cc(C[C@@H](C)CC)nn3)CC2)nc(N2CCN(C(=O)CCCCCCCCCCNC(=O)[C@H](CCCCN)n3cc(C[C@@H](C)CC)nn3)CC2)n1 | . | . | 65 | . | 51
NNc1ncnc2scc(-c3ccc(Cl)cc3)c12 | - | - | - | - | -
CCN1C(=O)c2cccc3cccc1c23 | - | - | - | . | -
COc1ccc(/C=C/C(=O)c2ccc3c4c(cccc24)CC3)cc1 | . | - | - | - | -

Compound activity (PubChem)
